Results as given in ChEMBL document CHEMBL1145832, “Histamine-releasing activity and binding to the FcepsilonRI alpha human mast cell receptor subunit of mast cell degranulating peptide analogues with alanine substitutions” (J Med Chem, 2003).
Where a SMILES comes first, the peptide text is derived from it.

How the values were obtained:
Rattus norvegicus = organism: Rattus norvegicus; assay: Concentration of peptide at 50% maximal histamine release at concentration 10e-5 M; format: functional
Outline: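 Rat peritoneal mast cells (Sprague–Dawley) lavaged into carbonate- and divalent-cation-free Tyrode's with 15 mM Hepes pH 7.2, 0.1% BSA, purified on Accudenz gradient; (1–2) × 10^3 cells/well with peptide, 37 °C 20 min. Residual cellular histamine freed by Triton X-100 then TFA, measured fluorometrically with phthalaldehyde/NaOH; n = 6; nonlinear regression.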

[1] = biological target: T1, High affinity immunoglobulin epsilon receptor subunit alpha (Homo sapiens, UniProt P12319); assay: Binding affinity towards Fc-epsilon RI-alpha human mast cell receptor was determined
T1 sequence (P12319 whole entry): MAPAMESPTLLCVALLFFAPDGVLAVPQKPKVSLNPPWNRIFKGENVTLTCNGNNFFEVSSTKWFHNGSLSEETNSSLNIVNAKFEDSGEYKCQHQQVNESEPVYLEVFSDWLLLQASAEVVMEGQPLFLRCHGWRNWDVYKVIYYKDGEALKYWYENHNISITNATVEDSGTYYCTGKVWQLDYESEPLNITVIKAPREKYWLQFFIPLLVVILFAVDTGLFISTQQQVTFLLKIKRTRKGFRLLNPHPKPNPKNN
Outline: (§1)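 Competitive fluorescence polarization: FcεRIα subunit of human IgE receptor expressed in insect cells (7 nM) with fluorescein-labelled MCD peptide tracer (4 nM) in PBS pH 7.4, unlabelled peptide 7–500 μM, 25 °C 5 min. Ex 485/em 535 nm, mP; tracer-alone background subtracted; mean of many consecutive readings; IC50 by nonlinear regression.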

[2] = biological target: T1, High affinity immunoglobulin epsilon receptor subunit alpha; assay: Binding affinity towards Fc-epsilon RI-alpha mast cell receptor human mast cell receptor was determined; outline: as §1

Structure (SMILES)	ED50 (Rattus norvegicus)	IC50 [1] [µM]	also measured
CC[C@H](C)[C@H](N)C(=O)N[C@@H](CCCCN)C(=O)N[C@@H](CS)C(=O)N[C@@H](CC(N)=O)C(=O)N[C@@H](CS)C(=O)N[C@@H](CCCCN)C(=O)N[C@@H](CCCN=C(N)N)C(=O)N[C@@H](Cc1c[nH]cn1)C(=O)N[C@H](C(=O)N[C@H](C(=O)N[C@@H](C)C(=O)N1CCC[C@H]1C(=O)N[C@@H](Cc1c[nH]cn1)C(=O)N[C@H](C(=O)N[C@@H](CS)C(=O)N[C@@H](CCCN=C(N)N)C(=O)N[C@@H](CCCCN)C(=O)N[C@H](C(=O)N[C@@H](CS)C(=O)NCC(=O)N[C@@H](CCCCN)C(=O)N[C@@H](CC(N)=O)C(N)=O)[C@@H](C)CC)[C@@H](C)CC)[C@@H](C)CC)C(C)C (H-IKCNCKRHVIAPHICRKICGKN-NH2)	1.07	–	–
CC[C@H](C)[C@H](N)C(=O)N[C@@H](C)C(=O)N[C@@H](CS)C(=O)N[C@@H](CC(N)=O)C(=O)N[C@@H](CS)C(=O)N[C@@H](CCCCN)C(=O)N[C@@H](CCCN=C(N)N)C(=O)N[C@@H](Cc1c[nH]cn1)C(=O)N[C@H](C(=O)N[C@H](C(=O)N[C@@H](CCCCN)C(=O)N1CCC[C@H]1C(=O)N[C@@H](Cc1c[nH]cn1)C(=O)N[C@H](C(=O)N[C@@H](CS)C(=O)N[C@@H](CCCN=C(N)N)C(=O)N[C@@H](CCCCN)C(=O)N[C@H](C(=O)N[C@@H](CS)C(=O)NCC(=O)N[C@@H](CCCCN)C(=O)N[C@@H](CC(N)=O)C(N)=O)[C@@H](C)CC)[C@@H](C)CC)[C@@H](C)CC)C(C)C (H-IACNCKRHVIKPHICRKICGKN-NH2)	–	82	–
CC[C@H](C)[C@H](N)C(=O)N[C@@H](CCCCN)C(=O)N[C@@H](CS)C(=O)N[C@@H](CC(N)=O)C(=O)N[C@@H](CS)C(=O)N[C@@H](CCCCN)C(=O)N[C@@H](CCCNC(=N)N)C(=O)N[C@@H](Cc1cnc[nH]1)C(=O)N[C@H](C(=O)N[C@H](C(=O)N[C@@H](CCCCN)C(=O)N1CCC[C@H]1C(=O)N[C@@H](Cc1cnc[nH]1)C(=O)N[C@H](C(=O)N[C@@H](CS)C(=O)N[C@@H](CCCNC(=N)N)C(=O)N[C@@H](C)C(=O)N[C@H](C(=O)N[C@@H](CS)C(=O)NCC(=O)N[C@@H](CCCCN)C(=O)N[C@@H](CC(N)=O)C(N)=O)[C@@H](C)CC)[C@@H](C)CC)[C@@H](C)CC)C(C)C (H-IKCNCKRHVIKPHICRAICGKN-NH2)	–	153	–
CC[C@H](C)[C@H](N)C(=O)N[C@@H](CCCCN)C(=O)N[C@@H](CS)C(=O)N[C@@H](CC(N)=O)C(=O)N[C@@H](CS)C(=O)N[C@@H](C)C(=O)N[C@@H](CCCNC(=N)N)C(=O)N[C@@H](Cc1cnc[nH]1)C(=O)N[C@H](C(=O)N[C@H](C(=O)N[C@@H](CCCCN)C(=O)N1CCC[C@H]1C(=O)N[C@@H](Cc1cnc[nH]1)C(=O)N[C@H](C(=O)N[C@@H](CS)C(=O)N[C@@H](CCCNC(=N)N)C(=O)N[C@@H](CCCCN)C(=O)N[C@H](C(=O)N[C@@H](CS)C(=O)NCC(=O)N[C@@H](CCCCN)C(=O)N[C@@H](CC(N)=O)C(N)=O)[C@@H](C)CC)[C@@H](C)CC)[C@@H](C)CC)C(C)C (H-IKCNCARHVIKPHICRKICGKN-NH2)	–	71	–
CC[C@H](C)[C@H](N)C(=O)N[C@@H](CCCCN)C(=O)N[C@@H](CS)C(=O)N[C@@H](CC(N)=O)C(=O)N[C@@H](CS)C(=O)N[C@@H](C)C(=O)N[C@@H](CCCN=C(N)N)C(=O)N[C@@H](Cc1c[nH]cn1)C(=O)N[C@H](C(=O)N[C@H](C(=O)N[C@@H](CCCCN)C(=O)N1CCC[C@H]1C(=O)N[C@@H](Cc1c[nH]cn1)C(=O)N[C@H](C(=O)N[C@@H](CS)C(=O)N[C@@H](CCCN=C(N)N)C(=O)N[C@@H](CCCCN)C(=O)N[C@H](C(=O)N[C@@H](CS)C(=O)NCC(=O)N[C@@H](CCCCN)C(=O)N[C@@H](CC(N)=O)C(N)=O)[C@@H](C)CC)[C@@H](C)CC)[C@@H](C)CC)C(C)C (H-IKCNCARHVIKPHICRKICGKN-NH2)	12.54	–	–
CC[C@H](C)[C@H](N)C(=O)N[C@@H](CCCCN)C(=O)N[C@@H](CS)C(=O)N[C@@H](CC(N)=O)C(=O)N[C@@H](CS)C(=O)N[C@@H](CCCCN)C(=O)N[C@@H](CCCNC(=N)N)C(=O)N[C@@H](Cc1cnc[nH]1)C(=O)N[C@H](C(=O)N[C@H](C(=O)N[C@@H](C)C(=O)N1CCC[C@H]1C(=O)N[C@@H](Cc1cnc[nH]1)C(=O)N[C@H](C(=O)N[C@@H](CS)C(=O)N[C@@H](CCCNC(=N)N)C(=O)N[C@@H](CCCCN)C(=O)N[C@H](C(=O)N[C@@H](CS)C(=O)NCC(=O)N[C@@H](CCCCN)C(=O)N[C@@H](CC(N)=O)C(N)=O)[C@@H](C)CC)[C@@H](C)CC)[C@@H](C)CC)C(C)C (H-IKCNCKRHVIAPHICRKICGKN-NH2)	–	153	–
CC[C@H](C)[C@H](N)C(=O)N[C@@H](CCCCN)C(=O)N[C@@H](CS)C(=O)N[C@@H](CC(N)=O)C(=O)N[C@@H](CS)C(=O)N[C@@H](CCCCN)C(=O)N[C@@H](CCCN=C(N)N)C(=O)N[C@@H](Cc1c[nH]cn1)C(=O)N[C@H](C(=O)N[C@H](C(=O)N[C@@H](CCCCN)C(=O)N1CCC[C@H]1C(=O)N[C@@H](Cc1c[nH]cn1)C(=O)N[C@H](C(=O)N[C@@H](CS)C(=O)N[C@@H](CCCN=C(N)N)C(=O)N[C@@H](C)C(=O)N[C@H](C(=O)N[C@@H](CS)C(=O)NCC(=O)N[C@@H](CCCCN)C(=O)N[C@@H](CC(N)=O)C(N)=O)[C@@H](C)CC)[C@@H](C)CC)[C@@H](C)CC)C(C)C (H-IKCNCKRHVIKPHICRAICGKN-NH2)	0.77	–	–
CC[C@H](C)[C@H](N)C(=O)N[C@@H](CCCCN)C(=O)N[C@@H](CS)C(=O)N[C@@H](CC(N)=O)C(=O)N[C@@H](CS)C(=O)N[C@@H](CCCCN)C(=O)N[C@@H](CCCN=C(N)N)C(=O)N[C@@H](Cc1c[nH]cn1)C(=O)N[C@H](C(=O)N[C@H](C(=O)N[C@@H](CCCCN)C(=O)N1CCC[C@H]1C(=O)N[C@@H](Cc1c[nH]cn1)C(=O)N[C@H](C(=O)N[C@@H](CS)C(=O)N[C@@H](CCCN=C(N)N)C(=O)N[C@@H](CCCCN)C(=O)N[C@H](C(=O)N[C@@H](CS)C(=O)NCC(=O)N[C@@H](C)C(=O)N[C@@H](CC(N)=O)C(N)=O)[C@@H](C)CC)[C@@H](C)CC)[C@@H](C)CC)C(C)C (H-IKCNCKRHVIKPHICRKICGAN-NH2)	–	153	–
CC[C@H](C)[C@H](N)C(=O)N[C@@H](CCCCN)C(=O)N[C@@H](CS)C(=O)N[C@@H](CC(N)=O)C(=O)N[C@@H](CS)C(=O)N[C@@H](CCCCN)C(=O)N[C@@H](CCCN=C(N)N)C(=O)N[C@@H](Cc1c[nH]cn1)C(=O)N[C@H](C(=O)N[C@H](C(=O)N[C@@H](CCCCN)C(=O)N1CCC[C@H]1C(=O)N[C@@H](Cc1c[nH]cn1)C(=O)N[C@H](C(=O)N[C@@H](CS)C(=O)N[C@@H](CCCN=C(N)N)C(=O)N[C@@H](CCCCN)C(=O)N[C@H](C(=O)N[C@@H](CS)C(=O)NCC(=O)N[C@@H](CCCCN)C(=O)N[C@@H](CC(N)=O)C(N)=O)[C@@H](C)CC)[C@@H](C)CC)[C@@H](C)CC)C(C)C (H-IKCNCKRHVIKPHICRKICGKN-NH2)	–	–	IC50 [2]: 114 µM
